The text below walks through data of publication PMC7983942 (Clinical Pharmacology and Therapeutics, 2020).

The target in series [1] is T1, OATP1B1*1A (Homo sapiens, UniProt Q9Y6L6).
T1 sequence (Q9Y6L6 1-691): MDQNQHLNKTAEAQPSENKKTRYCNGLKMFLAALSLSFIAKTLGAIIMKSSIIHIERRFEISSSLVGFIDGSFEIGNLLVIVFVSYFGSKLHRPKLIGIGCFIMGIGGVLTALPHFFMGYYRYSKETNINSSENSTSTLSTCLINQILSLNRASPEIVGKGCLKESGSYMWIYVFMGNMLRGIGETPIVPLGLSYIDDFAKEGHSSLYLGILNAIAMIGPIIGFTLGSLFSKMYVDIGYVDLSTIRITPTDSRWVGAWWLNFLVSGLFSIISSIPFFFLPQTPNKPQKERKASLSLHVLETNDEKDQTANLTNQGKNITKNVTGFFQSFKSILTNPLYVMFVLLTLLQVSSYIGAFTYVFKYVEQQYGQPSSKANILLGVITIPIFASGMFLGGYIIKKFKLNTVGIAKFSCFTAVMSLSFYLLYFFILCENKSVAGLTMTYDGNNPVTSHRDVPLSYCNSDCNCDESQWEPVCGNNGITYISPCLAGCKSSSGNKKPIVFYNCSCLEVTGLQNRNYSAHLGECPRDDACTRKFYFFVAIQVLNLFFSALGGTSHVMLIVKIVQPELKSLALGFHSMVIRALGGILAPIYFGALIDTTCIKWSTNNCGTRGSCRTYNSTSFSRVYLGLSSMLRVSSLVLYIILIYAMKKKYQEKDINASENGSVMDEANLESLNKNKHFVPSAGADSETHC
Description: Uptake into transporter-transfected vs wild-type HEK293 cells. The following applies: experiment 3, substrate 1 µM, 2 minutes. It counts as in vitro ADME. The procedure, abridged: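 HEK293 cells stably transfected with OATP1B1*1A, OATP1B3 or OATP2B1, plus wild-type cells, were seeded on poly-D-lysine plates. Culture was 48 h at 37°C in DMEM with 10% FBS, pyruvate, nonessential amino acids and GlutaMAX. Test compound was 1 µM for 2 min; rosuvastatin probe was 1 µM over 2–4 min. Cells were washed four times in ice-cold buffer and lysed in methanol with internal standard. Readouts were uptake ratio versus wild-type and glucuronide/probe ratio of ratios; mean ± SD, n=3 in one experiment.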

Series [2] addresses T2, OATP1B1*5 (Homo sapiens, UniProt Q9Y6L6, V174A).
T2 sequence (Q9Y6L6 1-691 V174A): T1 sequence (Q9Y6L6 1-691) with V174A
Description: Uptake into OATP1B1 variant-transfected vs wild-type HEK293 cells. It counts as in vitro ADME. The following applies: for Uptake ratio (vs. wild‐type HEK293 cells): 2 minutes. The procedure, abridged: (§1)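 HEK293 cells stably expressing an OATP1B1 variant, alongside wild-type HEK293, were seeded at 0.5–1.2 × 10⁵ cells/well on poly-D-lysine plates. They grew 48 h at 37°C and 5% CO₂ in DMEM with 10% FBS, 1% pyruvate, nonessential amino acids and GlutaMAX. Substrate was 1 µM (0.5 µM where footnoted) for 2 min, then four ice-cold buffer washes and methanol lysis with internal standard. Uptake ratio (transfected/wild-type) is expressed as % of OATP1B1*14 in the same experiment; n=3 determinations.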

For series [3], the target named is T3, OATP1B1*15 (Homo sapiens, UniProt Q9Y6L6, N130D/V174A).
T3 sequence (Q9Y6L6 1-691 N130D/V174A): T1 sequence (Q9Y6L6 1-691) with N130D, V174A
The series is described as above. The class given is in vitro ADME. The note with it: for Uptake ratio (vs. wild‐type HEK293 cells): 2 minutes. Put shortly:
as §1

Series [4] addresses T4, OATP1B1*14 (Homo sapiens, UniProt Q9Y6L6, N130D/P155T).
T4 sequence (Q9Y6L6 1-691 N130D/P155T): T1 sequence (Q9Y6L6 1-691) with N130D, P155T
The experiment in a line: Uptake into OATP1B1 variant-transfected vs wild-type HEK293 cells. The class given is in vitro ADME. The note with it: substrate 1 µM; for Uptake ratio as percentage of OATP1B1*14 in the same experiment: OATP1B1*14 (reference); for Uptake ratio (vs. wild‐type HEK293 cells): OATP1B1*14, 2 minutes.

A short description of series [5]: Fasting plasma concentrations in healthy volunteers by SLCO1B1 genotype. The note with it: for Plasma concentration, ratio to control (95% CI) / Plasma concentration, geometric mean (95% CI): fasting, adjusted for sex; for Mean fasting plasma concentration, lower in women than in men: women vs men, 356 healthy volunteers.
In series [6] the target is T5, OAT2 (Homo sapiens, UniProt Q9Y694).
T5 sequence (Q9Y694 1-548): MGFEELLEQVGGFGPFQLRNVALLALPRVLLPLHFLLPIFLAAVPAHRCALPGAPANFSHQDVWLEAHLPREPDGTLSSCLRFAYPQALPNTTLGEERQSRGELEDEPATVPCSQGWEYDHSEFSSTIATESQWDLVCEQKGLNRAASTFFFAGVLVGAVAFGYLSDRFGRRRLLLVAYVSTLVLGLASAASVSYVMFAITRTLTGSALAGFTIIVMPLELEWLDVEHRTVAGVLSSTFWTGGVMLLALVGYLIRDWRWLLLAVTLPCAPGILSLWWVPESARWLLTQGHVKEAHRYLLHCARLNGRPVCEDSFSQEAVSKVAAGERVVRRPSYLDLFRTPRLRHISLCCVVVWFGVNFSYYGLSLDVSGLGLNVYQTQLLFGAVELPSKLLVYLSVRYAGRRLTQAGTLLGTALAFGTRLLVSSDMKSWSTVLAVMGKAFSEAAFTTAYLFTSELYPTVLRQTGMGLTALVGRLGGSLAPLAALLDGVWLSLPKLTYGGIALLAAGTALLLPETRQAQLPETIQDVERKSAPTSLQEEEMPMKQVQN
Description: Uptake into transporter-transfected vs wild-type HEK293 cells. It counts as in vitro ADME. The note with it: cyclic guanosine monophosphate 0.5 µM, two to four minutes. The procedure, abridged: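 Transfected HEK293 lines were OAT2 and OCT1, each run against wild-type cells, seeded on poly-D-lysine plates. Culture was 48 h at 37°C in DMEM with 10% FBS plus 1% gentamycin, 1% sodium pyruvate and 50 µg/mL hygromycin B. Probes were cyclic GMP 0.5 µM (OAT2) and metformin 20 µM (OCT1), over 2–4 min; test compound was 1 µM for 2 min. After four ice-cold washes and methanol lysis, the uptake ratio versus wild-type and the ratio of ratios were derived; n=3 in one experiment.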

The mark [7] stands for this setting: SLCO1B1 c.521 C/C genotype (n = 13).
Setting [8] is: SLCO1B1 c.521 T/C genotype (n = 113).
Where [9] appears, read: SLCO1B1 c.521 T/T genotype (control; n = 230).

Residue numbers refer to the chain shown, from its start.

Turning to `CC(C)n1c(/C=C/C(O)CC(O)CC(=O)O)c(-c2ccc(F)cc2)c2ccccc21` (stereo not drawn) [Fluvastatin, fluvastatin], the “Uptake ratio (vs. wild‐type HEK293 cells)” value in series [1] was determined as 2.7 ± 0.1; in series [2] (experiment 1, substrate 1 µM), 1.8 ± 0.2; in series [2] (experiment 2, substrate 1 µM) it was 1.9 ± 0.1; in series [3] (experiment 1, substrate 1 µM) it was 1.5 ± 0.1; in series [3] (experiment 2, substrate 1 µM), 1.5 ± 0.1; in series [4] (experiment 1) it was 3.2 ± 0.1. Further, the “Uptake ratio (vs. wild‐type HEK293 cells)” value turned out to be 3.1 ± 0.1 in series [4] (experiment 2) and 4.4 ± 0.1 in series [4] (experiment 3). The “Uptake ratio as percentage of OATP1B1*14 in the same experiment” value in series [2] (experiment 1, substrate 1 µM) was 56%; in series [2] (experiment 2, substrate 1 µM), 61%; in series [3] (experiment 1, substrate 1 µM) it was 47%; in series [3] (experiment 2, substrate 1 µM), 48%; in series [4] (experiment 1) it was 100%; in series [4] (experiment 2), 100%.
As for `C[C@H](CCC(=O)NCC(=O)O)[C@H]1CC[C@H]2[C@@H]3[C@H](O)C[C@@H]4C[C@H](O)CC[C@]4(C)[C@H]3CC[C@]12C` [GCDCA, Glycochenodeoxycholate], the “Plasma concentration, ratio to control (95% CI)” value is reported as 1.35 (0.865, 2.11) in series [5] (C/C genotype (n = 13) vs T/T) and 0.900 (0.751, 1.08) in series [5] (T/C genotype (n = 113) vs T/T). Also, the “Plasma concentration, geometric mean (95% CI)” value in series [5] (setting [7]) is 567 (367, 876) ng/mL; in series [5] (setting [8]) it was 378 (326, 438) ng/mL; in series [5] (setting [9]) it was 419 (378, 465) ng/mL. Besides, the “Mean fasting plasma concentration, lower in women than in men” value in series [5] is recorded as ~ 20%.
Regarding `C[C@H](CCC(=O)NCC(=O)O)[C@H]1CC[C@H]2[C@@H]3CC[C@@H]4C[C@H](O)CC[C@]4(C)[C@H]3C[C@H](O)[C@]12C` [GDCA, glycodeoxycholate], the “Plasma concentration, ratio to control (95% CI)” value in series [5] (C/C genotype (n = 13) vs T/T) is listed as 1.16 (0.675, 1.98); in series [5] (T/C genotype (n = 113) vs T/T), 1.02 (0.822, 1.27). The “Plasma concentration, geometric mean (95% CI)” value is 141 (83.3, 237) ng/mL in series [5] (setting [7]); 124 (104, 149) ng/mL in series [5] (setting [8]); 122 (107, 138) ng/mL in series [5] (setting [9]). The “Mean fasting plasma concentration, lower in women than in men” value in series [5] was ~ 20%.
On to `Nc1nc2c(ncn2[C@@H]2O[C@@H]3COP(=O)(O)O[C@H]3[C@H]2O)c(=O)[nH]1` [cyclic guanosine monophosphate], for which the “Uptake ratio (vs. wild‐type HEK293 cells), probe” value in series [6] worked out at 23.6 ± 0.58.
